Sampled rows, rich in hits. Any-hit rate of the full collection: about 1.3%.
G6PDH CS: counter-screen for G6PDH assay hits: L. mesenteroides G6PDH inhibition; hit rate 0.12% among 200,000; Purified L. mesenteroides G6PDH, diaphorase/resazurin coupled fluorescence, 45 min; inhibition, % at 5 µM; AID 1020; in the data active = inhibition above about 50%
PfGluPho inh: PfG6PD (Plasmodium falciparum) enzyme inhibition; PfGluPho enzyme, NADPH resazurin-diaphorase fluorescence; inhibition, % at 20 µM; hit rate 0.78% among 350,000; AID 504690;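 active = inhibition reaching at least a set limit at 20 µM in the primary screen, cut at about 59% in these data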;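 also: 0% = DMSO wells with substrate and 100% = DMSO wells lacking glucose-6-phosphate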
HKDC1 inh: blocks human hexokinase HKDC1 activity | Q2TB90 | recombinant HKDC1, G6PDH/diaphorase resazurin coupled fluorescence | inhibition, % at 20 µM | hit rate 0.16% among 340,000 | AID 493160;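 active = inhibition above about 35% when tested at 20 µM, limit read from the data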;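 also: plate controls were DMSO wells with enzyme for no effect and DMSO wells lacking enzyme for full effect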
Target sequence (Q2TB90 whole entry, looked up): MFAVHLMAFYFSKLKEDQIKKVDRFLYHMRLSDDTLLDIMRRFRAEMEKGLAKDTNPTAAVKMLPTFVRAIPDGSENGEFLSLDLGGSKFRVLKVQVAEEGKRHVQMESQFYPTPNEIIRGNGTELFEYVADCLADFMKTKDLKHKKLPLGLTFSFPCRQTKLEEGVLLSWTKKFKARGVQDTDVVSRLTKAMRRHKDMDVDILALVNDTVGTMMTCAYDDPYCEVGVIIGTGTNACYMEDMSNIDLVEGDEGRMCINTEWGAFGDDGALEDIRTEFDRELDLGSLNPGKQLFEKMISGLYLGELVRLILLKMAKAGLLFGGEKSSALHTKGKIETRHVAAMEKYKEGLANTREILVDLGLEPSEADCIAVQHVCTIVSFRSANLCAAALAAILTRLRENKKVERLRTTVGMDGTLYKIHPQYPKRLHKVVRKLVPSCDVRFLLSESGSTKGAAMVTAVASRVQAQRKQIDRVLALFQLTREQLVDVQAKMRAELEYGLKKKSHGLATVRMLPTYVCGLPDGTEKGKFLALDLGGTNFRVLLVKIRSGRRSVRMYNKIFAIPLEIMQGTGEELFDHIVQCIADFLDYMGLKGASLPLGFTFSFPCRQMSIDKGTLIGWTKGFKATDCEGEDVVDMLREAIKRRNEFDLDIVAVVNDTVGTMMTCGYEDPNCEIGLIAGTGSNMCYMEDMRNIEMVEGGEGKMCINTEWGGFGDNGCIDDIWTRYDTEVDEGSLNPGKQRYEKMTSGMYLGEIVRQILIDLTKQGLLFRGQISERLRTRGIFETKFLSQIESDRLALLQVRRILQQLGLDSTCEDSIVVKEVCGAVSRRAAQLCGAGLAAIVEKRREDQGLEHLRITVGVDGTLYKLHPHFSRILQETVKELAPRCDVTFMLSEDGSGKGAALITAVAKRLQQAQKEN
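Incubation: 90 min at room temperature in dark / Material: recombinant HKDC1 (HK5) hexokinase enzyme, produced in-house / Quantity: enzyme 5 µg/mL final / Compound: one dose of 20 µM, 1% DMSO / Reagent: glucose and ATP substrates / Buffer or medium: Tris pH 8.0 buffer with MgCl2, Tween-20, BSA, BME / Technique: resorufin fluorescence at 613 nm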
Diaphorase inh: diaphorase inhibition or chemical oxidation counter-screen. hit rate 0.69% among 190,000. inhibition, % at 20 µM. diaphorase resazurin-to-resorufin fluorescence, NADH, 16 min; bacterial (C. kluyveri) enzyme, not human;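 active = primary screen inhibition at 20 µM above a set limit, cut at about 50% in these data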;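 also: plate controls were DMSO with full reaction for no effect and wells lacking NADH for full effect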
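Test system: Clostridium kluyveri diaphorase enzyme / Quantity: diaphorase at 0.14 U/mL in enzyme working solution / Incubation: 16-min room-temperature incubation before reading / Benchmarks: NADH-free wells as positive control, DMSO-only neutral wells / Signal: resorufin fluorescence 544/590 nm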
TbHK1 inh: blocks Trypanosoma brucei hexokinase 1 activity | recombinant TbHK1, G6PDH-coupled NADH A340 | inhibition, % at 10 µM | hit rate 0.11% among 220,000;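 active = inhibition of 50% or more in the single-dose primary screen; inactive = inhibition below 50%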
An asterisk follows results filed as active; nt = no result shown.

SMILES	G6PDH CS	PfGluPho inh	HKDC1 inh	Diaphorase inh	TbHK1 inh
O=C(Cc1ccccc1)NCCc1cn2ccsc2n1	12.2	5.2	-5.7	4.7	25.8
COc1ccc(NC(=O)CN(C)C(=O)C(NC(=O)c2ccco2)C(C)C)cc1 (centres undefined)	nt	-2.0	0.4	nt	nt
O=C(CC(C(=O)O)c1c[nH]c2ccccc12)c1ccccc1 (centres undefined)	6.4	-18.0	-1.3	77.9*	-2.2
COc1cc2c(cc1OC)CN(Cc1cc(OC)c(O)c(OC)c1)CC2	52.6*	14.1	1.0	25.8	4.3
CCN(CC)S(=O)(=O)c1ccc(C(=O)Nn2cnnc2)cc1	nt	-18.9	0.7	nt	nt
COc1cc(/C=C2\SC(=O)NC2=O)ccc1Oc1ccc([N+](=O)[O-])cc1[N+](=O)[O-]	-7.5	8.5	2.5	59.0*	-5.6
CN(Cc1nc(-c2cccs2)no1)CC1(N2CCOCC2)CCCCC1	12.7	6.2	-0.1	73.7*	-1.9
CN1C(=O)C2(Nc3ccccc3-c3nc4ccccc4n32)c2ccccc21 (centres undefined)	0.9	15.0	11.6	83.5*	-5.3
CSc1nc2nc3c(c(=O)n2[nH]1)CN(Cc1ccccc1)CC3	11.1	-21.9	-2.8	9.7	39.5
c1ccc(CCc2nn3c(-c4ccncc4)nnc3s2)cc1	20.4	35.2	-10.9	-3.9	5.5
CCCCC(C(=O)O)C(C)CC(=O)Nc1cccc(C(=O)O)c1 (centres undefined)	9.3	1.7	2.5	16.8	-1.8
CNC[C@H](O)c1ccc(O)c(O)c1	64.2*	31.4	-1.2	58.6*	0.4
C#CCOCCOCCOCCNc1nc(N2CCN(C(=O)CCCCCCCCCCNC(=O)[C@H](CCCCN)n3cc(C)nn3)CC2)nc(N2CCN(C(=O)CCCCCCCCCCNC(=O)[C@H](CCCCN)n3cc(CCCC(=O)O)nn3)CC2)n1	nt	59.4*	-10.7	nt	nt
CC1CCCN(C(=O)C2CCN(S(=O)(=O)c3cccc4nsnc34)CC2)C1 (centres undefined)	nt	-11.9	-5.1	nt	nt
CN1c2ccccc2N(C)C1(C)c1cccc2ccccc12	-4.2	32.3	28.2	58.8*	-3.8
NC(=O)c1ccc(N=Cc2ccc([N+](=O)[O-])s2)cc1	11.1	72.3*	14.3	8.9	15.4
CS(=O)(=O)N1CC(C(=O)NC2CCCC2)Oc2ccc(Cl)cc21 (centres undefined)	4.9	-0.7	1.5	7.4	2.3
COc1ccc(-n2nnc3c(SC(C(C)=O)C(=O)N(C)C)ncnc32)cc1 (centres undefined)	nt	63.5*	-2.7	nt	nt
COc1cc(-c2nnc(SCc3cc(=O)oc4cc(O)c(O)cc34)o2)cc(OC)c1OC	-0.2	-35.5	29.5	67.1*	-9.7
Cc1sc2ncn(CC(=O)NCCCC(=O)N3CCN(c4ccccn4)CC3)c(=O)c2c1C	7.2	-3.9	-5.6	-8.1	32.9
Cc1cnccc1CN(C)Cc1cn(C)nc1-c1cccc(Cl)c1	5.5	-9.0	4.0	50.1*	3.4
Cc1cccc(/C=N/Nc2cc(N3CCOCC3)nc(N3CCOCC3)n2)c1	30.2	20.9	8.2	72.1*	6.6
N#Cc1c(N)sc(=S)c2c1CCN(Cc1ccccc1)C2	-44.9	nt	nt	82.2*	nt
Cc1ccccc1NC(=O)c1c(C)[nH]c(=S)c(C#N)c1-c1ccco1	-16.1	42.2	-10.6	27.8	-10.3
COc1cc2c(cc1NC(=O)C(C)Sc1ccc(C)cc1)oc1ccccc12 (centres undefined)	-0.4	5.2	-4.0	75.9*	-17.7
SMILES	G6PDH CS	PfGluPho inh	HKDC1 inh	Diaphorase inh	TbHK1 inh
c1coc(C2Nc3cccc4cccc(c34)N2)c1	21.3	nt	nt	69.9*	-30.8
CCOC(=O)c1sc(=S)n(-c2cc(F)ccc2F)c1N	3.6	21.6	10.4	14.6	-24.8
O=C(NCCCN1CCOCC1)C(=O)NCC1CCCO1 (centres undefined)	-0.8	3.5	-11.2	4.7	31.3
O=C1/C(=C/C=C/c2ccco2)SC(=S)N1NS(=O)(=O)c1ccccc1	nt	27.8	29.3	nt	67.1*
O=C(O)c1cc2nc(-c3ccccc3)cc(-c3ccccc3)n2n1	23.2	-2.7	10.9	59.3*	-8.8
O=c1oc2ccccc2nc1/C=C(\O)c1ccccc1	nt	-20.4	3.0	nt	-24.8
COc1ccc2c(c1)-c1nc(/N=C/c3ccc(O)cc3)sc1CC2	26.1	20.5	17.1	56.1*	-30.9
Cc1ccnc2nc(C(=O)OCC(=O)N(C)C3CCCCC3)nn12	nt	3.5	nt	nt	nt
O=C1C=CC(=O)N1c1cccc(-c2ccccc2)c1	nt	97.9*	7.0	nt	8.5
O=C(CSc1nc2c(cnn2-c2ccc(F)cc2)c(=O)[nH]1)N1CCCc2ccccc21	-0.4	-41.0	5.2	63.2*	-1.4
COc1ccccc1NS(=O)(=O)c1cccc(NC(=O)c2ccc3ccccc3n2)c1	-63.6	2.6	-8.6	29.7	-2.7
CCn1c(SCC(=O)c2ccc(O)c(O)c2)nnc1-c1ccc(C)cc1	-0.3	-53.5	-15.3	56.0*	28.1
CC(=O)Oc1ccccc1C(=O)Nc1ccccc1	nt	1.7	2.1	nt	nt
Nc1cc2c([N+](=O)[O-])cccc2o1	3.3	16.2	-7.9	12.1	-6.4
c1ccc(-[n+]2nc(Nc3cccc4ccccc34)sc2-c2c3ccccc3cc3ccccc23)cc1	nt	83.5*	17.7	nt	nt
S=c1[nH]ncn1/N=C/c1cccc(Oc2ccccc2)c1	7.8	21.1	-3.3	85.0*	-4.9
O=[N+]([O-])C1=CC=C2C(=NC3(CCCCC3)N2O)C1=NC1CCCCC1	25.9	14.8	26.4	82.8*	-2.1
C#CCOCCOCCOCCNc1nc(N2CCN(C(=O)CCCCCCCCCCNC(=O)Cn3cc(CCCCCN)nn3)CC2)nc(N2CCN(C(=O)CCCCCCCCCCNC(=O)[C@@H](CCC(=O)O)n3cc(CCCCCN)nn3)CC2)n1	nt	24.7	-8.0	nt	nt
CCCN(Cc1ccccc1)C(=S)Nc1ccc(SC(F)F)cc1	3.7	18.9	-0.4	17.9	6.3
Nc1nc(SCC(=O)c2ccc(F)cc2)n[nH]1	-0.6	2.0	-7.5	9.8	-3.1
N#Cc1c(NCCO)nc(NCc2ccccc2)c2c1CCN(Cc1ccccc1)C2	38.1	30.5	2.1	58.9*	-11.2
O=C1CC(c2ccco2)Sc2nc3ccccc3n21 (centres undefined)	12.1	2.8	4.7	51.3*	1.7
COc1cc([N+](=O)[O-])cc(/C=N/NC(=O)C(C)Nc2cccc3ccccc23)c1O (centres undefined)	-16.5	-20.7	7.5	70.5*	-11.6
O=C(CCc1nnc(Cc2c[nH]c3ccccc23)o1)NC(C1CC1)C1CC1	11.1	-6.7	-12.5	nt	-2.1
CCS(=O)(=O)N1CCC(NC(=O)C(Cc2ccc(OC)c(OC)c2)NC(C)=O)CC1 (centres undefined)	nt	3.5	4.1	nt	nt
O=C(c1cccnc1)C1CCCN(Cc2nc(Cc3ccccc3)no2)C1 (centres undefined)	10.7	-17.6	2.2	10.1	-0.4
CC12CCC(=O)N1C(C(=O)NCCc1ccccc1)CS2 (centres undefined)	nt	17.1	-7.3	nt	nt
C#CCOCCOCCOCCNc1nc(N2CCN(C(=O)CCCCCCCCCCNC(=O)Cn3cc(CCCCCN)nn3)CC2)nc(N2CCN(C(=O)CCCCCCCCCCNC(=O)Cn3cc(CCCCCN)nn3)CC2)n1	nt	77.2*	-9.0	nt	nt
Cc1cc(N)ccc1N1CCCC1	30.1	88.2*	15.1	14.3	17.9
C=CCSC1=N/C(=C\c2cc(OCC)c(OC(C)=O)c([N+](=O)[O-])c2)C(=O)S1	0.0	36.3	17.9	56.8*	18.2

Source: PubChem BioAssay (several laboratories)
